In ChEMBL document CHEMBL1155264, “Synthesis of substituted-phenyl-1,2,4-triazol-3-thione analogues with modified D-glucopyranosyl residues and their antiproliferative activities” (Eur J Med Chem, 2009):

What was measured:
Bel-7402 = assay: Antiproliferative activity against human Bel7402 cells after 24 hrs by MTT assay; assay type: functional, cell-based; details: Bel-7402, 24 h
Method in brief: (§1)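 Cells plated at 1 × 10⁴ per well and cultured 24 h at 37 °C, 5% CO₂. Medium then replaced with fresh medium containing compound at varying concentrations, five wells per concentration, and incubated 24 h. MTT (5 mg/mL in phosphate buffer pH 7.4) added for 4 h at 37 °C. Absorbance read at 570 nm, blanked on cell-free medium. IC50 is 50% growth inhibition versus untreated control; mean ± SD, n = 3.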

MCF7 = assay: Antiproliferative activity against human MCF7 cells after 24 hrs by MTT assay; assay type: functional, cell-based; details: MCF7, 24 h; method in brief: as §1

Row | Structure (SMILES) | IC50 (Bel-7402) [µM] | IC50 (MCF7) [µM]
1 | O=c1[nH]cc(F)c(=O)[nH]1 [FLUOROURACIL] | 4.7 | 4.3
2 | S=c1[nH]nc(-c2ccccc2)n1/N=C/c1ccc(Cl)cc1 | 24 | 30.5
3 | CC(=O)OC[C@H]1O[C@@H](n2nc(-c3ccccc3)n(/N=C/c3ccccc3)c2=S)[C@H](OC(C)=O)[C@@H](OC(C)=O)[C@@H]1OC(C)=O | 10.7 | 18
4 | Oc1ccc(/C=N/n2c(-c3ccccc3)n[nH]c2=S)cc1 | 25.2 | 29.9
5 | COc1cc(/C=N/n2c(-c3ccccc3)n[nH]c2=S)ccc1O | 19.6 | 26.3
6 | S=c1[nH]nc(-c2ccccc2)n1/N=C/c1ccccc1 | 22.5 | 31.8
